Laboratory results from ChEMBL document CHEMBL1165965, “Synthesis and structure-activity relationships of 1,2,3,4-tetrahydropyrido[2,3-b]pyrazines as potent and selective inhibitors of the anaplastic lymphoma kinase” (Bioorg Med Chem, 2010).

Columns and labels:
[1] = molecular target: T1, Ephrin type-A receptor 8 (Homo sapiens) (UniProt P29322); assay: Inhibition of EPHA8 at 1 uM
T1 sequence (whole entry): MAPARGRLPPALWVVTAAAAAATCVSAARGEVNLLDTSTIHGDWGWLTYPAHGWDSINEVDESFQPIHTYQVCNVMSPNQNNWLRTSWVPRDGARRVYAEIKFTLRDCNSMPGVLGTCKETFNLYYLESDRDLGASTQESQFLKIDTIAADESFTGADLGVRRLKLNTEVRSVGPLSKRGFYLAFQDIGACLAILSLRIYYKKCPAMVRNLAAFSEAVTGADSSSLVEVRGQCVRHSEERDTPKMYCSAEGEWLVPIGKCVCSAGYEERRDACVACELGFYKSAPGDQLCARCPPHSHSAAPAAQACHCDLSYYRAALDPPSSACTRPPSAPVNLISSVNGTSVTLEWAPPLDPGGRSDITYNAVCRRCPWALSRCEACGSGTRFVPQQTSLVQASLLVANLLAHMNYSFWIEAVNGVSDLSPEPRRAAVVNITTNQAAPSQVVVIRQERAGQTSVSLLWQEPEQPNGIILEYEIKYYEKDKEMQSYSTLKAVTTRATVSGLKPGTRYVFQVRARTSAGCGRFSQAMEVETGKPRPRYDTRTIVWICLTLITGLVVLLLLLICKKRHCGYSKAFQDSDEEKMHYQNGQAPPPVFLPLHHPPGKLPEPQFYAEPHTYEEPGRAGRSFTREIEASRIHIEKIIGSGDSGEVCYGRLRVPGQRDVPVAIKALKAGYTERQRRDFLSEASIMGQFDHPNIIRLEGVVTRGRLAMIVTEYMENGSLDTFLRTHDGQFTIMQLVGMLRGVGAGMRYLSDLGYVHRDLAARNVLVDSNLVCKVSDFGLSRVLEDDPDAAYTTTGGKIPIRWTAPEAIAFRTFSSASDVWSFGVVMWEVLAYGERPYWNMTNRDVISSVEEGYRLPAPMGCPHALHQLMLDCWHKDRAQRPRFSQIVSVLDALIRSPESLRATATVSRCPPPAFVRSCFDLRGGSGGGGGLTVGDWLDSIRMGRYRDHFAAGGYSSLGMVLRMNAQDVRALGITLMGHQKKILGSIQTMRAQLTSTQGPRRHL
In short: (§1)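 Single-concentration screen using Ambit Bioscience KINOMEscan technology across a panel of 250–400 kinases. Per-kinase inhibition from this screen was summarized as S(90), the fraction of kinases inhibited by more than 90%.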

[2] = molecular target: Fibroblast growth factor receptor 2 (Homo sapiens) (UniProt P21802); assay: Inhibition of FGFR2 at 1 uM; in short: as §1
Fibroblast growth factor receptor 2 (Homo sapiens), sequence (P21802 22-821 limits assumed): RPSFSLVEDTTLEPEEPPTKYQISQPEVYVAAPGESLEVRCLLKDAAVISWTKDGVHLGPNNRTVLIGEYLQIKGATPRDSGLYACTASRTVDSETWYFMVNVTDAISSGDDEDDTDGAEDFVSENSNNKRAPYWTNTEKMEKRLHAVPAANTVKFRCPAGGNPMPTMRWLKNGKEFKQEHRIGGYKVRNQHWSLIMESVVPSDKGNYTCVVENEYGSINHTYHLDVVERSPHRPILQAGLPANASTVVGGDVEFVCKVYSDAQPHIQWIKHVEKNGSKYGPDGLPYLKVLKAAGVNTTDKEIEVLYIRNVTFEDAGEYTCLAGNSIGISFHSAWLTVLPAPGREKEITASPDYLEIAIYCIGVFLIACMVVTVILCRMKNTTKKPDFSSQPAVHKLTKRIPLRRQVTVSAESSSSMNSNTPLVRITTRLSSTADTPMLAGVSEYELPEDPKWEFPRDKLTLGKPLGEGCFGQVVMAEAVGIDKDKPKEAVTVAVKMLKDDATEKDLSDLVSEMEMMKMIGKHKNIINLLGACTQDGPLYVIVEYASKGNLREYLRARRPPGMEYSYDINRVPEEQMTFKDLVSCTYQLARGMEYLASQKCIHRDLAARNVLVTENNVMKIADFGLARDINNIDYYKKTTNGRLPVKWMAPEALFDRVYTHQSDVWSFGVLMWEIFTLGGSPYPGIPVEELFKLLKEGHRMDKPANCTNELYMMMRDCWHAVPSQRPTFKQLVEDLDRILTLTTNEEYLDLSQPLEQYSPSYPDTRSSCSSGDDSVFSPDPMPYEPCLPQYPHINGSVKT

[3] = molecular target: T2, Myosin light chain kinase family member 4 (Homo sapiens) (UniProt Q86YV6); assay: Inhibition of SgK085 at 1 uM
T2 sequence (whole entry): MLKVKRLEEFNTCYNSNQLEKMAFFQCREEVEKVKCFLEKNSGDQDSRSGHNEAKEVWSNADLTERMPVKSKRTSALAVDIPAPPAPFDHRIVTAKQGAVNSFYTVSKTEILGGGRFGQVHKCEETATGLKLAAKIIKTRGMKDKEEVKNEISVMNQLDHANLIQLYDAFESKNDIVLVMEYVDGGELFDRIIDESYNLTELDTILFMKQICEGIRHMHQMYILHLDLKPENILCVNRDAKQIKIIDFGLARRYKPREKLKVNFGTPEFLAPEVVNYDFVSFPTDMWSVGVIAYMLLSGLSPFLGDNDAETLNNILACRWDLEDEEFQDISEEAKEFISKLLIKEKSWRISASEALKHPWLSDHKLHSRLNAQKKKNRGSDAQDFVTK

[4] = molecular target: TRAF2 and NCK-interacting protein kinase (Homo sapiens) (UniProt Q9UKE5); assay: Inhibition of TNIK at 1 uM
TRAF2 and NCK-interacting protein kinase (Homo sapiens), sequence (Q9UKE5 whole entry, looked up): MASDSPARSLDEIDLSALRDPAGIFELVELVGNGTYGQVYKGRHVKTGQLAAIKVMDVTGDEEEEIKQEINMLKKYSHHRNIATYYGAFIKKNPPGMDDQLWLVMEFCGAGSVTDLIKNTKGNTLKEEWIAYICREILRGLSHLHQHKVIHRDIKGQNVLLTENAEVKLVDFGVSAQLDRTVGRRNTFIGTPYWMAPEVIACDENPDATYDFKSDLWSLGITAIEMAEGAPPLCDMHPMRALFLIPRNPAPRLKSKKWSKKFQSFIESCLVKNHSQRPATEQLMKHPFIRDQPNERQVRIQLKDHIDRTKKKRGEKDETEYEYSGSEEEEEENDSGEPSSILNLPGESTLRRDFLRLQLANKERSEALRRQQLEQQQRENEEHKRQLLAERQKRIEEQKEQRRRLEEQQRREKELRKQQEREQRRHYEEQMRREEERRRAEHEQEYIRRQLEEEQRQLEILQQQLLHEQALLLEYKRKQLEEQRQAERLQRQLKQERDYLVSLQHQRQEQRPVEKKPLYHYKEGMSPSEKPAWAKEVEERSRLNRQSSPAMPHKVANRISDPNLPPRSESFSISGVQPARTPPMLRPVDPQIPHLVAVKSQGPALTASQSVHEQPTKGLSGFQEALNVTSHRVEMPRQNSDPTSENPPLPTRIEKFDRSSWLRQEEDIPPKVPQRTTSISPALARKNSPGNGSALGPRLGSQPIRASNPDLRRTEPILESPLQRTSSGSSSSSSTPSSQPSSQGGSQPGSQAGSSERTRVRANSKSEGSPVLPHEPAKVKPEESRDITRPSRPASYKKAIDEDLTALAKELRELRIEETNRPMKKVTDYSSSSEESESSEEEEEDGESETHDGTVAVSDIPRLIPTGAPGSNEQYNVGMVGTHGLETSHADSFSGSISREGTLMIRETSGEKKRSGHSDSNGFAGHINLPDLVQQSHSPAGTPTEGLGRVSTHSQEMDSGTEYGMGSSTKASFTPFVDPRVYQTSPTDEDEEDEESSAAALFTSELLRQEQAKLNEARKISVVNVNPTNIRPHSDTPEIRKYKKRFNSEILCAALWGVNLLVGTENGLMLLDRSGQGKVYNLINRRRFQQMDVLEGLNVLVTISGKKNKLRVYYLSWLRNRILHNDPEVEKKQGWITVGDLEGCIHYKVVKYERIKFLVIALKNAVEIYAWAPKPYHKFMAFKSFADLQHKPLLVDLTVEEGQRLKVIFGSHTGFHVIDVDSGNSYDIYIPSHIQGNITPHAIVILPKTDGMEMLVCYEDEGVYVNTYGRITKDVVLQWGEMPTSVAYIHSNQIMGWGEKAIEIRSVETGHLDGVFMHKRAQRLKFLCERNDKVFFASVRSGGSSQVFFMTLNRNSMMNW
In short: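 Single-concentration screen on the Ambit KINOMEscan platform, run against a panel of 250–400 kinases. Per-kinase inhibition was also summarized as S(90), the fraction of kinases inhibited by more than 90%.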

[5] = molecular target: T3, Mitogen-activated protein kinase kinase kinase 6 (Homo sapiens) (UniProt O95382); assay: Inhibition of ASK2 at 1 uM
T3 sequence (whole entry): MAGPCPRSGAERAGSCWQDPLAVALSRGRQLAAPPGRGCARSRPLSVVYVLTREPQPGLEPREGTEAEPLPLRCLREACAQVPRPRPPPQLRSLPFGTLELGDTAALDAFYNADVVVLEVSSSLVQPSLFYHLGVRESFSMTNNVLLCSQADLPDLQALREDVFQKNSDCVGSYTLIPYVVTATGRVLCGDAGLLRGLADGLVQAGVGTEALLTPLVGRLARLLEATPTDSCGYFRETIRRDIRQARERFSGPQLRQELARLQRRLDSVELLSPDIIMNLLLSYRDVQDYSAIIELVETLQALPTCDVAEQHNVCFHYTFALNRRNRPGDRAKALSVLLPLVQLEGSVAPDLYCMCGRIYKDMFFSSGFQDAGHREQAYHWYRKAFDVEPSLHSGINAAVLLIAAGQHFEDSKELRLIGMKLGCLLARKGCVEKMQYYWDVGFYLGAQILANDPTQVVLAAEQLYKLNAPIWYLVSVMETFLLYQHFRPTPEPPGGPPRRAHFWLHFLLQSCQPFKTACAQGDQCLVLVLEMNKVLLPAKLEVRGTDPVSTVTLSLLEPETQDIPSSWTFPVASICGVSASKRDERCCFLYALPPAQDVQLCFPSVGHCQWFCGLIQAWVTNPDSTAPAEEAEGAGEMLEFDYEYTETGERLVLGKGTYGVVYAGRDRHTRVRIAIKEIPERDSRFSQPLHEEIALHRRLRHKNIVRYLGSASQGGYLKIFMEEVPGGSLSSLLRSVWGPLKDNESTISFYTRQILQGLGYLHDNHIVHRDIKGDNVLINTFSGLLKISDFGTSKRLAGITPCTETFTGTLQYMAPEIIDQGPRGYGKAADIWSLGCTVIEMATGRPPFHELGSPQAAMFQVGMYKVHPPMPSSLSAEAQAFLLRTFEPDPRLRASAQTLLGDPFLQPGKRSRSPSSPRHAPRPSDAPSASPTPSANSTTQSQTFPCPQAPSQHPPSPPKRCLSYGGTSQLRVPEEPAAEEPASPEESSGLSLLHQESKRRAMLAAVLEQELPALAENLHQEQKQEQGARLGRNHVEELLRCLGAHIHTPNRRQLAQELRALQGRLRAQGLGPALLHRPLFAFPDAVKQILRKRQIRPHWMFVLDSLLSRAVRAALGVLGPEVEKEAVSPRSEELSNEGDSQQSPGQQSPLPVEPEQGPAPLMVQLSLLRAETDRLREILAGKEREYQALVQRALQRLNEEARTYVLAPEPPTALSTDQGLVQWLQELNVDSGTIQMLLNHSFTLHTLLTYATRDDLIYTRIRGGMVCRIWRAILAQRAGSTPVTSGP

[6] = molecular target: 5'-AMP-activated protein kinase catalytic subunit alpha-2 (Homo sapiens) (UniProt P54646); assay: Inhibition of AMPK-alpha2 at 1 uM
5'-AMP-activated protein kinase catalytic subunit alpha-2 (Homo sapiens), sequence (P54646 whole entry, looked up): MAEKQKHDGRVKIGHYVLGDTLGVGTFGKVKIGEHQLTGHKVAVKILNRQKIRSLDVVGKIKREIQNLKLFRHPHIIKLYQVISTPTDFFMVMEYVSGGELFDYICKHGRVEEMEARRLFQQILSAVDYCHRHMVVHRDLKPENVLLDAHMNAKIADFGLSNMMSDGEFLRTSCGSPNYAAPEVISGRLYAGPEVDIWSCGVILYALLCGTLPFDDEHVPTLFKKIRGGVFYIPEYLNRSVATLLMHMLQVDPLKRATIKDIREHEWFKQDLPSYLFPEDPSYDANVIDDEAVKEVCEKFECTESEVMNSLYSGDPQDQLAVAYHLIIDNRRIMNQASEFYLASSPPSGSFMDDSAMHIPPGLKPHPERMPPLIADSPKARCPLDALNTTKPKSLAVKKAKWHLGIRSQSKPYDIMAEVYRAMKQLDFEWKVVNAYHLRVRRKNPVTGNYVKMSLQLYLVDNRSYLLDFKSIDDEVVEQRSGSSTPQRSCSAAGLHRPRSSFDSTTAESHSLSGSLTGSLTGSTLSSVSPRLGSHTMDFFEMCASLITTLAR
In short: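 Ambit KINOMEscan screen at a single concentration across a 250–400 kinase panel, recorded as percent inhibition. Selectivity was expressed as S(90), the fraction of kinases inhibited >90%.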

SMILES | inhibition [1] | inhibition [2] | inhibition [3] | inhibition [4] | inhibition [5] | inhibition [6]
CN1CCN(c2ccc(-c3cnc4c(c3)N(Cc3cc(F)ccc3F)CCN4)cn2)CC1 | < 50% | < 50% | < 50% | < 50% | < 50% | < 50%
O=C(c1ccc(-c2cnc3c(c2)N(Cc2cc(Cl)ccc2C(F)(F)F)CCN3)cc1)N1CCC(N2CCCC2)CC1 | < 50% | < 50% |  | < 50% | < 50% | < 50%
O=C(c1ccc(-c2cnc3c(c2)N(Cc2cc(Cl)ccc2C(F)(F)F)CCN3)cc1)N1CCCCC1 | < 50% | < 50% |  | < 50% |  | < 50%
CN1CCN(c2ccc(-c3cnc4c(c3)N(Cc3c(F)ccc(F)c3Cl)CCN4)cn2)CC1 | < 50% | < 50% | < 50% | 82% | < 50% | < 50%
COC1CCN(C(=O)c2ccc(-c3cnc4c(c3)N(Cc3cc(Cl)ccc3C(F)(F)F)CCN4)cc2)CC1 | < 50% | < 50% |  | < 50% | < 50% | < 50%
O=C(O)c1ccc(-c2cnc3c(c2)N(Cc2cc(Cl)ccc2C(F)(F)F)CCN3)cc1 | < 50% | < 50% |  | < 50% |  | < 50%
CC(=O)N1CCN(c2cc(-c3cnc4c(c3)N(Cc3cc(Cl)ccc3C(F)(F)F)CCN4)ccn2)CC1 | < 50% | < 50% | < 50% | < 50% | < 50% | < 50%
FC(F)(F)c1ccc(Cl)cc1CN1CCNc2ncc(-c3ccnc(N4CCNCC4)c3)cc21 | < 50% | < 50% | < 50% | < 50% | < 50% | < 50%
CN1CCN(c2ccc(-c3cnc4c(c3)N(Cc3cc(Cl)ccc3C(F)(F)F)CCN4)cn2)CC1 | < 50% | < 50% | < 50% | < 50% | < 50% | < 50%
CN1CCN(c2ccc(-c3cnc4c(c3)N(Cc3cc(Cl)ccc3Cl)CCN4)cn2)CC1 | < 50% | < 50% | < 50% | < 50% | < 50% | < 50%
